The values below come from ChEMBL document CHEMBL1138477, “8-(4-Methoxyphenyl)pyrazolo[1,5-a]-1,3,5-triazines: selective and centrally active corticotropin-releasing factor receptor-1 (CRF1) antagonists” (J Med Chem, 2009).

Series [1] concerns the target T1, Corticotropin-releasing factor receptor 1 (Rattus norvegicus, UniProt P35353).
T1 sequence (P35353 whole entry): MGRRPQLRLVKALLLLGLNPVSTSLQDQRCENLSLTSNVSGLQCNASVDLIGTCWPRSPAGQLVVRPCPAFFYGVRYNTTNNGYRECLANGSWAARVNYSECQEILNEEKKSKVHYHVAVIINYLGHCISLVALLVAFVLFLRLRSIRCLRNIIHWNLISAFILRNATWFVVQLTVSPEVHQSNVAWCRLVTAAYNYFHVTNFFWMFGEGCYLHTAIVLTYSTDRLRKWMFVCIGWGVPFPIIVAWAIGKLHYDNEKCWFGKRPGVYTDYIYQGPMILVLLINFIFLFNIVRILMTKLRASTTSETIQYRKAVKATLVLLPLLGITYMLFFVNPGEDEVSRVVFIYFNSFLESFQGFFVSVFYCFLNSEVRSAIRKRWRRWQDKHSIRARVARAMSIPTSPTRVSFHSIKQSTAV
In words: Displacement of [125I]Tyr0-ovine CRF from CRF1 receptor in rat cortical membrane by gamma counting. The series is classed as cell membranes. In a few lines:
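Inhibition of 125I-Tyr0-ovine-CRF binding to rat cortical membranes measured across dilutions of test drug; IC50 derived by iterative curve fitting.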
(In general: In a radioligand displacement assay an active substance lowers the binding of a labelled ligand.)

Series [2] has as its system Canis familiaris. Kind of series: Ex vivo displacement of [125I]Tyr0-ovine CRF from CRF1 receptor in dog at 5 mg/kg, po measured in plasma after 2 hrs. The series is classed as functional. The settings on record: Canis lupus familiaris. In a few lines: (§1)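 Beagle dogs given 5 mg/kg po (free base), in Labrafil or Tween-80/0.5% methylcellulose 1:99; plasma drawn 2 and 10 h postdose, diluted 10-fold in binding buffer, and tested for inhibition of 125I-Tyr0-ovine-CRF binding to rat receptors; mean ± SD, n = 3.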

In series [3] the test system is Canis familiaris. Kind of series: Ex vivo displacement of [125I]Tyr0-ovine CRF from CRF1 receptor in dog at 5 mg/kg, po measured in plasma after 10 hrs. The settings on record: Canis lupus familiaris. The series is classed as functional. In a few lines: as §1
Series [4] concerns the target T2, Corticotropin-releasing factor receptor 1 (Homo sapiens, UniProt P34998).
T2 sequence (P34998 whole entry): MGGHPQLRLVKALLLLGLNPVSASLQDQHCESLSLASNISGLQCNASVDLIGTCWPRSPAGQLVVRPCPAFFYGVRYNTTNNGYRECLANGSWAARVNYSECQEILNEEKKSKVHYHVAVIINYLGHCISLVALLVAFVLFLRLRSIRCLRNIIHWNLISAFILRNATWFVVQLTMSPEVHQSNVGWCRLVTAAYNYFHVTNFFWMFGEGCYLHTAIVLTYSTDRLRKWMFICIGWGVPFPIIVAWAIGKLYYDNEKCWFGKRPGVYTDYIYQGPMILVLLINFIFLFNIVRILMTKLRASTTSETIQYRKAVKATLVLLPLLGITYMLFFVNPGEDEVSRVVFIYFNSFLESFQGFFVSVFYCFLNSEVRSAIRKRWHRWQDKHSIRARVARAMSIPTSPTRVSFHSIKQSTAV
In words: Binding affinity to CRF1 receptor in human IMR32 cells. The series is classed as cell-based, IMR-32.

The target in series [5] is T3, Corticotropin-releasing factor receptor 2 (Homo sapiens, UniProt Q13324).
T3 sequence (Q13324 whole entry): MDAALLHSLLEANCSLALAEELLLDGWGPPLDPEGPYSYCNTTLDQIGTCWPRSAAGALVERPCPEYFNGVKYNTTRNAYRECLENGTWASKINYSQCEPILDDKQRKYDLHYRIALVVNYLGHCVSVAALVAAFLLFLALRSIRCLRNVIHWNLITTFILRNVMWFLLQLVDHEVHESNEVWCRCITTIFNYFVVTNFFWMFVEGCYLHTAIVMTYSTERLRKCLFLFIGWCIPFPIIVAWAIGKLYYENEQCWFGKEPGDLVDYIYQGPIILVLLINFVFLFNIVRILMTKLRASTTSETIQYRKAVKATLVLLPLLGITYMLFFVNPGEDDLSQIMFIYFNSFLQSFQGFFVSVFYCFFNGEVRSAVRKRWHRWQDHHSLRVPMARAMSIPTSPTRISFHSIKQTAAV
Kind of series: Binding affinity to human CRF2alpha receptor.

In series [6] the target is T4, Alpha-1B adrenergic receptor (Homo sapiens, UniProt P35368).
T4 sequence (P35368 whole entry): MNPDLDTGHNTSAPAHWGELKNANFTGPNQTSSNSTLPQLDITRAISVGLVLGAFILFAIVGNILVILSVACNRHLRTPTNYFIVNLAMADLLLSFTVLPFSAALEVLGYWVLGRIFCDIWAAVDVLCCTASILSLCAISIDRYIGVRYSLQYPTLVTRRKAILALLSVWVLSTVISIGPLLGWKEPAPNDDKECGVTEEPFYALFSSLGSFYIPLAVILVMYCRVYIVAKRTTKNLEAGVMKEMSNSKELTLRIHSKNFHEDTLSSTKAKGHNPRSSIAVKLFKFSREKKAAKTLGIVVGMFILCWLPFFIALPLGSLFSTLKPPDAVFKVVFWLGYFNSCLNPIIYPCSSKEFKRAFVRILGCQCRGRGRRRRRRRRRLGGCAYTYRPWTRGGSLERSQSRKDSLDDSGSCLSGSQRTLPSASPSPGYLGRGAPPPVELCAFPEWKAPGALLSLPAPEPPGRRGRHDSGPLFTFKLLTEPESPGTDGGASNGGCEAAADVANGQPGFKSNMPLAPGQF
In words: Binding affinity to adrenergic alpha-1b receptor.

Series [7] is described as follows: Binding affinity to L-type calcium channel.
The nature of series [8]: Binding affinity to N-type calcium channel.
In series [9] the target is T5, Corticotropin-releasing factor-binding protein (Homo sapiens, UniProt P24387).
T5 sequence (P24387 whole entry): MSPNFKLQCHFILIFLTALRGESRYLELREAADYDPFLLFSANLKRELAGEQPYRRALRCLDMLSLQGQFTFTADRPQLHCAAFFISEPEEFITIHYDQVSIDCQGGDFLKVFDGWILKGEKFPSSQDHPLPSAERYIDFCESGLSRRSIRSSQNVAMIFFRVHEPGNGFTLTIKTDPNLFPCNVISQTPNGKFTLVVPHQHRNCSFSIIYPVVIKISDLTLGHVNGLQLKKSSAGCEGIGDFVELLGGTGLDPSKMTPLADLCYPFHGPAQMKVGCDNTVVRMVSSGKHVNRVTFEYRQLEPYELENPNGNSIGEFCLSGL
Kind of series: Binding affinity to human recombinant CRF binding protein.

For series [10], the target named is T1, Corticotropin-releasing factor receptor 1. Kind of series: Antagonist activity at CRF1 receptor in rat brain homogenates assessed as inhibition of CRF-stimulted cAMP production. The series is classed as functional, tissue-based. In a few lines: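 Rat cortical homogenate (0.8 mg original wet weight tissue) incubated 10 min at 37 °C in 100 mM Tris-HCl pH 7.4, 10 mM MgCl2, 0.4 mM EGTA, 0.1% BSA, 1 mM IBMX, creatine phosphate/phosphocreatine kinase, 100 nM ovine-CRF; started with 1 mM ATP/[32P]ATP; [32P]cAMP separated on Dowex and alumina columns, [3H]cAMP recovery marker; n = 3.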

Series [11] has as its target T6, Corticotropin-releasing factor receptor 2 (Homo sapiens) (UniProt Q13324).
T6 sequence (whole entry): T3 sequence (Q13324 whole entry)
Kind of series: Agonist activity at human cloned CRF2alpha receptor expressed in HEK293 cells. The series is classed as functional, cell-based.

The test system of series [12] is Canis familiaris. In words: Hepatic blood flow in iv dosed Beagle dog. The series is classed as ADME, organism-based, Canis lupus familiaris, Liver. The settings on record: in vivo.

pIC50: −log10 of the molar value. Activity calls are given as the source filed them. No cut-off for these calls is given here. Bounds are passed on as bounds.

What is called pIC50 is −log10 of the IC50, conventionally taken in molar units. The term inhibition in vivo denotes the relative decrease from the control value, in per cent. `COCCN(CCOC)c1nc(C)nc2c(-c3cc(C)c(OC)cc3C)c(C)nn12`: the pIC50 is 8.70 in series [1]; 7.82 in series [4]; less than 6.00 in [5]; less than 6.00 in [6]; less than 6.00 in [7]; less than 6.00 in series [8]. Moreover, the pIC50 in [9] was less than 6.00; in series [10], 7.42. In addition, the values for the inhibition in vivo at 5 mg/kg in the series on Canis familiaris [2] and in the series with Canis familiaris [3] were 84% and 44%, respectively. Also, in series [11], the outcome was inactive. In addition, the QH in the series with Canis familiaris [12] was determined as 31 mL/min/kg.
`COCCN(CCOC)c1nc(C)nc2c(-c3ccc(OC)cc3C)c(C)nn12`: the pIC50 in [1] is 8.38; in [4], 8.33; in series [5], less than 6.00; in series [6] it was less than 6.00; in series [7] it was less than 6.00; in series [8], less than 6.00. Also, the pIC50 is less than 6.00 in series [9] and 7.18 in series [10]. The inhibition in vivo at 5 mg/kg with Canis familiaris [2] came out at 75%; in the series with Canis familiaris [3], 37%. Besides, the outcome in series [11] was inactive. The same compound came in with a QH in the series on Canis familiaris [12] of 31 mL/min/kg.
Regarding `CCC(CC)Nc1nc(C)nc2c(-c3cc(F)c(OC)cc3Cl)c(C)nn12`, the pIC50 in series [1] is 9.00; in series [4] it was 8.92; in series [5], less than 6.00; in series [6], less than 6.00; in [7], less than 6.00; in series [8], less than 6.00. Further, the negative-log IC50 (pIC50) in series [9] was less than 6.00; in series [10], 7.44. The inhibition in vivo at 5 mg/kg with Canis familiaris [2] was 97%; in the series on Canis familiaris [3], 66%. Also, the result in series [11] was inactive.
As for `CC[C@@H](C)Nc1nc(C)nc2c(-c3c(C)cc(OC)cc3OC)c(C)nn12`, the pIC50 in series [1] was 8.36; in series [4], 8.47; in series [5], less than 6.00; in series [6], less than 6.00; in series [7] it was less than 6.00; in series [8], less than 6.00. Besides, the negative-log IC50 (pIC50) was less than 6.00 in series [9] and 6.96 in series [10]. Moreover, the inhibition in vivo at 5 mg/kg came to 72% with Canis familiaris [2] and 83% with Canis familiaris [3]. Also, in [11], the result was inactive. This compound came in with a QH with Canis familiaris [12] of 31 mL/min/kg.
